Two molecules from ChEMBL document CHEMBL3580617, “Discovery of Benzimidazole CYP11B2 Inhibitors with in Vivo Activity in Rhesus Monkeys” (ACS Med Chem Lett, 2015) can be followed below.

Data set [1] concerns the target T1, Cytochrome P450 11B2, mitochondrial (Rattus norvegicus, UniProt P30099).
T1 sequence (P30099 whole entry): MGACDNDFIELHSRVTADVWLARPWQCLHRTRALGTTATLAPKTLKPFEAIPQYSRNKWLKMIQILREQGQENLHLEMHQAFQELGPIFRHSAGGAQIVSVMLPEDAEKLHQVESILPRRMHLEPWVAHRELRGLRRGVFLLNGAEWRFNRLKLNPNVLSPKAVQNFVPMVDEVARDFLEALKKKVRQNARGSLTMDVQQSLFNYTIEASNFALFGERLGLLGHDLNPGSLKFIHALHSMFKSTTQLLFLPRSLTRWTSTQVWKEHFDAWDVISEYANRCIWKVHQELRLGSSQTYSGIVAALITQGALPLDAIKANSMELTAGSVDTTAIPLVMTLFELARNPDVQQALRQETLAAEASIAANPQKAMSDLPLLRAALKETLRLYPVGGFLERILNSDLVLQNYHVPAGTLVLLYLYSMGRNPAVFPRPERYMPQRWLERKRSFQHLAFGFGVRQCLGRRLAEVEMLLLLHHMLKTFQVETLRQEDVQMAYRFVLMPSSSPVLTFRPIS
In words: Inhibition of rat CYP11B2 expressed in V79 cells incubated for 1 hr before 11-deoxycorticosterone substrate addition by HTRF-based assay. As to conditions: v79, 1 h; call rule not given here. The data set is classed as cell-based. (Time-resolved FRET reads energy transfer from a long-lived donor to a nearby acceptor.)

A short description of data set [2]: Oral bioavailability in Sprague-Dawley rat at 2 mg/kg by LC-MS/MS method. The data set is classed as ADME, organism-based. To be noted: in vivo. A digest of the protocol: (§1)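 In the rat pharmacokinetic study, AUC was normalized for dose (μM·h·kg/mg), plasma clearance was expressed in mL/min/kg, and oral bioavailability was calculated.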
Data set [3] is described as follows: Fraction unbound in rhesus monkey plasma at […] incubated for 4 hrs by equilibrium dialysis and LC/MS method. In kind it is ADME, cell-free, Macaca mulatta.
A short description of data set [4]: Plasma clearance in Sprague-Dawley rat at 2 mg/kg, po or 1 mg/kg, iv by LC-MS/MS method. The data set is classed as ADME, organism-based. A digest of the protocol: as §1
The target of another data set is Cytochrome P450 2D6 (Homo sapiens, UniProt P10635). The data set can be described thus: Inhibition of CYP2D6 (unknown origin). In kind it is ADME.
Data set [5] can be described thus: Fraction unbound in rat plasma at […] incubated for 4 hrs by equilibrium dialysis and LC/MS method. The data set is classed as ADME, cell-free. In general terms: In equilibrium dialysis free small molecules cross a membrane that holds back macromolecules.
Data set [6] in a line: Plasma clearance in rhesus monkey at 1 mg/kg, po or 0.5 mg/kg, iv by LC-MS/MS method. The data set is classed as ADME, organism-based, Macaca mulatta.
A short description of data set [7]: Intrinsic clearance in rhesus monkey liver microsomes at […] incubated for 10 mins before NADPH addition by LC/MS method. In kind it is ADME, Macaca mulatta. As to conditions: read-out: CLH.
A further data set has as its target T2, Steroid 21-hydroxylase (Homo sapiens, UniProt P08686).
T2 sequence (P08686 whole entry): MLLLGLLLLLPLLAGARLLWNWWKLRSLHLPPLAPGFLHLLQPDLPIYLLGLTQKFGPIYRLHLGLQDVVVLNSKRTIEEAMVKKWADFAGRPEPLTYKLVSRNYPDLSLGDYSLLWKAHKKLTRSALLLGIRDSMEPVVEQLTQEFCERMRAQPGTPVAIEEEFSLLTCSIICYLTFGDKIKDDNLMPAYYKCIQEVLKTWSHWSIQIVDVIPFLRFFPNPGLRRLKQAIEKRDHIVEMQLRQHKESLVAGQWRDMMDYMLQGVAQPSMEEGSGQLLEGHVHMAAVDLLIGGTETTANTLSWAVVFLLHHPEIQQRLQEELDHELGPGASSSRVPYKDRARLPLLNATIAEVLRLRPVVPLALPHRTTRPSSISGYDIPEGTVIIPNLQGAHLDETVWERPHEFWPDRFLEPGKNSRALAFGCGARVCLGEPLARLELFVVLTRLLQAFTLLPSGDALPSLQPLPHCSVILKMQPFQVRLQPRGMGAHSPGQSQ
The data set can be described thus: Inhibition of human CYP21 expressed in COS7 cells incubated for 1 hr before […] substrate addition by HTRF-based assay. In kind it is cell-based, COS-7.

A further data set concerns Rhesus monkey. The data set can be described thus: Dose normalized AUC in rhesus monkey at 1 mg/kg, po or 0.5 mg/kg, iv by LC-MS/MS method. In kind it is ADME, organism-based, Macaca mulatta. To be noted: in vivo.
The nature of data set [8]: Oral bioavailability in rhesus monkey at 1 mg/kg by LC-MS/MS method. In kind it is ADME, organism-based, Macaca mulatta. As to conditions: in vivo.
Another data set deals with Cytochrome P450 2C9 (Homo sapiens, UniProt P11712). In words: Inhibition of CYP2C9 (unknown origin). In kind it is ADME.
Another data set deals with T3, Aromatase (Homo sapiens, UniProt P11511).
T3 sequence (P11511 whole entry): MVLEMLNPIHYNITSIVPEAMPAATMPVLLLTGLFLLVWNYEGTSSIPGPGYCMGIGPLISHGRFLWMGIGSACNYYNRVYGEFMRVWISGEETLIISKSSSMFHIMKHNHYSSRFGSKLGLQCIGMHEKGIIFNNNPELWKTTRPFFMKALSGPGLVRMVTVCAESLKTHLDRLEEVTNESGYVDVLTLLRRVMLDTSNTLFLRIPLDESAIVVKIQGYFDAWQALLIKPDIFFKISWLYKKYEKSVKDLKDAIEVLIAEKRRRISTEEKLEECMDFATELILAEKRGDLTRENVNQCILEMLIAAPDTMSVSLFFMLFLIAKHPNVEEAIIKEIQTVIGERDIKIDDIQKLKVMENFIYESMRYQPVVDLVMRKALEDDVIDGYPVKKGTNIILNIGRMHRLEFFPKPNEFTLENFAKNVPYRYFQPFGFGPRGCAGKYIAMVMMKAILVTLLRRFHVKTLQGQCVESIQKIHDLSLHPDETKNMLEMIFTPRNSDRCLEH
In words: Inhibition of CYP19 (unknown origin) using MFC substrate incubated for 30 mins.

A further data set has as its system Rattus norvegicus. The data set can be described thus: Dose normalized AUC in Sprague-Dawley rat at 2 mg/kg, po or 1 mg/kg, iv by LC-MS/MS method. In kind it is ADME, organism-based. As to conditions: in vivo. The method, boiled down:
as §1

Data set [9] in a line: Intrinsic clearance in rat liver microsomes at […] incubated for 10 mins before NADPH addition by LC/MS method. The data set is classed as ADME. To be noted: read-out: CLH.
Data set [10] has as its target T4, Steroid 17-alpha-hydroxylase/17,20 lyase (Homo sapiens, UniProt P05093).
T4 sequence (P05093 whole entry): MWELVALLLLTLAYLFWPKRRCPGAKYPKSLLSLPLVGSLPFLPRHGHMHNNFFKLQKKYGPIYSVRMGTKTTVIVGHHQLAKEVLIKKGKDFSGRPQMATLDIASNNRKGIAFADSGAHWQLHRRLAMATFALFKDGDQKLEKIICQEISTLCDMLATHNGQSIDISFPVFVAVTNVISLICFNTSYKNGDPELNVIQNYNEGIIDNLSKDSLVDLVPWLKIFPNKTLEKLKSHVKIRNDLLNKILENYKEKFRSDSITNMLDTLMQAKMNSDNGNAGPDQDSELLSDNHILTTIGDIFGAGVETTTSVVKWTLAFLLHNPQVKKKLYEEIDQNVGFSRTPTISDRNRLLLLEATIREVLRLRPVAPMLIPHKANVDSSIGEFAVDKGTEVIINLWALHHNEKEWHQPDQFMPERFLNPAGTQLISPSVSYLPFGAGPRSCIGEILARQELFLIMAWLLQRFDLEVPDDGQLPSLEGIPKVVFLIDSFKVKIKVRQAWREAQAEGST
In words: Inhibition of human CYP17 expressed in COS7 cells incubated for 1 hr before 17-hydroxypregnenolone substrate addition by EIA method. In kind it is cell-based, COS-7.

Chain of Cytochrome P450 2C9 (P11712 whole entry): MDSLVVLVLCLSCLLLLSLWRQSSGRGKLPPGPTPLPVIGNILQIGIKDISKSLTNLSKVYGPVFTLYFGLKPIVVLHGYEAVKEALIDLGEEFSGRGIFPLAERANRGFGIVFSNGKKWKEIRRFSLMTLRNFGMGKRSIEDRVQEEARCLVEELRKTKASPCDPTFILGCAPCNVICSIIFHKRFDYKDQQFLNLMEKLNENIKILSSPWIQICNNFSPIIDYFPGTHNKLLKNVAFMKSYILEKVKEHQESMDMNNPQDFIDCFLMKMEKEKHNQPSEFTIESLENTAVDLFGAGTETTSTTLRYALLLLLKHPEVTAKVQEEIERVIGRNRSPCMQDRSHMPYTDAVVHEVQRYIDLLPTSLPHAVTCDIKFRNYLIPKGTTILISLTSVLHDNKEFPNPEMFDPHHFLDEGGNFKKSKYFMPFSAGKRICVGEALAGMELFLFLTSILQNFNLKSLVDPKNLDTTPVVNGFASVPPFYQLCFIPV
Chain of Cytochrome P450 2D6 (P10635 whole entry): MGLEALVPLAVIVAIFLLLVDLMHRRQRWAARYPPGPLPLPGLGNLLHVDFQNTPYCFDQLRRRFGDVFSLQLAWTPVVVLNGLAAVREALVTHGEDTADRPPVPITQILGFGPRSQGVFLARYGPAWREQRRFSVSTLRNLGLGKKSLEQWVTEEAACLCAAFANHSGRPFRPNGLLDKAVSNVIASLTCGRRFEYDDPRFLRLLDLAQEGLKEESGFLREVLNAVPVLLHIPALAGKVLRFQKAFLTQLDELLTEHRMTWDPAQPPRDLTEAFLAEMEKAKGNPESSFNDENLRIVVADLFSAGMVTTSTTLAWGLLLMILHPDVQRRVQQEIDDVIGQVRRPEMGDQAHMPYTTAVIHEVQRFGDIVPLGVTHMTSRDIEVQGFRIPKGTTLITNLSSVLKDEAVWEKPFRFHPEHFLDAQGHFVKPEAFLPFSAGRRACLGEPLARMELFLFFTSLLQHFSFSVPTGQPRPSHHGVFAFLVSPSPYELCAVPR

With `CC(C)(O)c1cncc(-c2nc3ccc(F)cc3n2C2CC2)c1` [MSD-CYP11B2], the “inhibition (INH)” value (in [1]; at Cytochrome P450 2D6; at Cytochrome P450 2C9) was “Not Active” each time. Besides, the bioavailability in data set [2] came to 76%; in [8] it was 15%. Besides, the results for the fraction unbound at 4 h in data set [3] and in data set [5] were 0.07 and 0.13, respectively. In addition, the clearance was found to be 10 mL/min/kg in data set [4] and 5 mL/min/kg in data set [6]. Also, the CLint scaled is 22 mL/min/kg in data set [7] and less than 20 mL/min/kg in data set [9]. For the same molecule, the IC50 was greater than 10 µM at Steroid 21-hydroxylase, 1.02 µM against Aromatase and greater than 10 µM in [10]. For the same molecule, the AUC/dose was found to be 1.53 µM·kg·h/mg with Rhesus monkey and 4.32 µM·kg·h/mg in the data set with Rattus norvegicus.
Consider `Fc1cncc(-c2nc3cc(F)c(F)cc3n2C2CC2)c1`, for which the “inhibition (INH)” value (in data set [1]; against Cytochrome P450 2D6; on Cytochrome P450 2C9) was “Not Active” each time. For the same molecule, the bioavailability in [2] came out at 86%; in data set [8], 53%. Further, the fraction unbound at 4 h is 0.23 in [3] and 0.14 in data set [5]. For the same molecule, the results for the clearance in data set [4] and in [6] were 37 mL/min/kg and 10 mL/min/kg, respectively. For the same molecule, the CLint scaled in data set [7] and in [9] was less than 20 mL/min/kg throughout. The IC50 on Steroid 21-hydroxylase was greater than 10 µM; against Aromatase, 4.51 µM; in data set [10], greater than 10 µM. The AUC/dose in the data set with Rhesus monkey was 3.07 µM·kg·h/mg; in the data set with Rattus norvegicus, 2.1 µM·kg·h/mg.

A word on the bioavailability: it is the share of a dose that reaches the circulation, judged against a reference dose that is usually intravenous. By fraction unbound is commonly meant free concentration divided by total concentration. In general, IC50 refers to the concentration that gives 50% inhibition.
